Assay results collected from several papers.

| SMILES | assay | test system | setting | measurement | value |
| --- | --- | --- | --- | --- | --- |
| Cc1[nH]c(C)c(S(=O)(=O)Nc2ccc(S(F)(F)(F)(F)F)cc2)c1C(=O)N1CCC(F)(F)C1 | – | mouse, brain | intraperitoneal, 40 mg/kg | Tmax | 120 min |
| CC(=O)c1c(C)c2cnc(Nc3ccc(C4CCN(CCS(C)(=O)=O)CC4)cn3)nc2n(C2CCCC2)c1=O | – | Caco-2 | 10 µM | efflux ratio | 0.96 |
| CCOC(=O)c1c(NC(=O)CNC(C)C)sc2c1CCCCC2 | – | male mouse, brain | intraperitoneal, 100 mg/kg, single dose | Tmax | 30 min |
| O=c1c2cc(Cl)c(CO)cc2[nH]c(=S)n1Cc1cccnc1 | – | Caco-2 | 10 µM, 90 min, pH 7.4 | efflux ratio | ~2 |
| N=C(N)NCCC[C@H](NC(=O)[C@H](Cc1ccccc1)NC(=O)[C@H](CCC(N)=O)NC(=O)OCc1ccccc1)C(=O)c1nccs1 | – | female C57BL/6 mouse, plasma | intravenous, 5 mg/kg | Tmax | 5 min |
| CC(C)CC(=O)OC[C@H]1O[C@@](C#N)(c2ccc3c(N)ncnn23)[C@H](O)[C@@H]1O | general toxicity | beagle dog | oral, multiple doses | NOAEL | 100 mg/kg/day |
| CC(C)NCC(O)COc1cccc2ccccc12 (stereo not shown) | – | Caco-2 | 10 µM, 2 h, pH 7.4 | efflux ratio | 0.7 |
| COc1cc(C(=O)c2nc(-c3cccc4[nH]ccc34)c[nH]2)cc(OC)c1OC | – | male CD-1 mouse, plasma | intraperitoneal, 15 mg/kg | Tmax | 8.4 min |
| O=c1c2cc(Cl)c(CO)cc2[nH]c(=S)n1Cc1cncnc1 | – | Caco-2 | 10 µM, 90 min, pH 7.4 | efflux ratio | ~2 |
| C[C@H]1O[C@@H](O[C@H]2[C@@H](O)C[C@H](O[C@H]3[C@@H](O)C[C@H](O[C@H]4CC[C@@]5(C)[C@H](CC[C@@H]6[C@@H]5C[C@@H](O)[C@]5(C)[C@@H](C7=CC(=O)OC7)CC[C@]65O)C4)O[C@@H]3C)O[C@@H]2C)C[C@H](O)[C@@H]1O | – | Caco-2 | 10 µM, 2 h, pH 7.4 | efflux ratio | 8.9 |
